Results of several laboratories.
Lines come from different studies, so protocols differ.
Read-out: enzyme activity
Action: inhibitor
INSR: Insulin receptor (INSR, Homo sapiens, UniProt P06213)
INSR phosphorylated: Insulin receptor, phosphorylated (INSR, Homo sapiens, UniProt P06213)

| SMILES | target | method | tested at | remaining activity [%] |
| --- | --- | --- | --- | --- |
| Cc1[nH]c(/C=C2\C(=O)Nc3ccc(F)cc32)c(C)c1C(=O)N[C@H]1CCN(C(=O)N(C)C)C1 | INSR | – | 0.1 µM | 132 |
| COc1cc(Cl)c(C(=O)N[C@@H](CN[C@H]2CC[C@@H](N)CC2)Cc2ccc(C#N)cc2)cc1-c1ccc(CN[C@H](C)c2ccc(C)cc2)o1 | INSR | – | 1 µM | 97 |
| Cc1sc(C(=O)NC2COC2)cc1-n1cc(NC(=O)Nc2c(F)cccc2Cl)cn1 | INSR | – | 10 µM | 85.5 |
| CC(C)(O)[C@H]1CC[C@H](Nc2ccc3ncc(-c4cccc(C(F)(F)F)c4)n3n2)CC1 | INSR | – | 1 µM | 102 |
| CC(C)(C)c1nc(-c2cccc(NS(=O)(=O)c3c(F)cccc3F)c2F)c(-c2ccnc(N)n2)s1 | INSR | radiometric | 1 µM | 108 |
| FC(F)c1nc2ccccc2n1-c1nc(N2CCOCC2)nc(N2CCOCC2)n1 | INSR | – | 10 µM | 104 |
| Cc1cnc(NC2CCOCC2)nc1-n1cnc(C(=O)NC(CN)c2cc(F)cc(Cl)c2)c1 (stereo not drawn) | INSR phosphorylated | radiometric | 1 µM | 104 |
| CCCOc1ccc(OC)c(F)c1C(=O)c1ccc(C(=O)N[C@@H]2CNC[C@H]2NC(=O)c2ccc3[nH]ncc3c2)cc1 | INSR phosphorylated | – | 10 µM | 98 |
| CC(C)(C)C(=O)c1sc(NC2CCCCC2)nc1N | INSR | – | 10 µM | 93 |
| COc1cc(Nc2cnc(C#N)c(O[C@H](C)CN(C)C)n2)ncc1-c1cnn(C)c1 | INSR | radiometric | 1 µM | 98 |
| CCN(CC)c1ccc(C2=NNC(=O)CC2C)cc1[N+](=O)[O-] (stereo not drawn) | INSR | – | 10 µM | 94 |
| Nc1nc(NC2CCCCC2)sc1C(=O)c1ccccc1 | INSR | – | 10 µM | 75 |
